Where two headings read alike, the source gives them in different places.
Columns and labels:
[1] = Direct non-enzymatic reaction with BSH
S. aureus BstA [2] = assay: Direct BstA reactions; format: biochemical, Staphylococcus aureus; conditions: for BstA dependence of reaction with BSH: with and without BstA
Method in brief: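 Purified His6-tag-cleaved S. aureus BstA, expressed in E. coli C41 (DE3). Cerulenin and BSH, 500 μM each, reacted with and without 220 nM BstA. Samples diluted 5-fold into 10 mM methanesulfonic acid, concentrated, then run on C18 reverse-phase HPLC at 0.4 mL/min with a 0–70% B gradient over 40 min (A 0.05% TFA-water, B 60% acetonitrile-water). Detection at 220 nm.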

S. aureus BstA [3] = format: biochemical, Staphylococcus aureus; conditions: for reduction of enzymatic rate compared to untreated +BstA reaction / reaction rate of +BstA reaction after treatment: 1 mM phenanthroline, 220 nM BstA; for reaction rate of +BstA reaction after treatment: 50 μM BSH, 23°C
BstA [4] = biological target: T1, BstA (Staphylococcus aureus, UniProt A0A0H2XDW9); assay: Inhibition constants of carboxamido-1,3,4-oxadiazole kinase inhibitors; format: biochemical
S. aureus MW2 = conditions: cited from earlier work
[5] = cited from earlier work
BstA [6] = biological target: T1, BstA; assay: Saturation kinetics of BstA; format: biochemical; conditions: for kcat: pH 7.0, BSH and mBCl at 37°C with 220 nM BstA, CDNB at 23°C with 2.8 μM BstA
S. aureus FosB = conditions: read-out: Km of FosB for BSH; cited from earlier work
[7] = + 220 nM BstA, 50 μM thiol, 50 μM mBCl, pH 7.0
[8] = − BstA, 50 μM thiol, 50 μM mBCl, pH 7.0

SMILES: CO[C@H]1/C=C/O[C@@]2(C)Oc3c(C)c(O)c4c(c3C2=O)C(=O)C=C(NC(=O)/C(C)=C\C=C\[C@H](C)[C@H](O)[C@@H](C)[C@@H](O)[C@@H](C)[C@H](OC(C)=O)[C@@H]1C)C4=O [rifamycin S]
- rate of direct reaction with BSH ([1]; 50 μM each, pH 7.0 and pH 6.0, BstA-independent): > 35 µM/min
- BstA dependence of reaction with BSH (S. aureus BstA [2]): BstA-independent

SMILES: O=C(O)CN(CCN(CC(=O)O)CC(=O)O)CC(=O)O [EDTA, ethylenediaminetetraacetic acid]
- effect on BstA activity (S. aureus BstA [3]): abolished activity

SMILES: C[S+]([O-])CCCCN=C=S (centres unmarked) [sulforaphane]
- BstA dependence of reaction with BSH (S. aureus BstA [2]): BstA-independent

SMILES: C/C=C/C/C=C/CCC(=O)[C@H]1O[C@H]1C(N)=O [cerulenin]
- non-enzymatic rate of adduct formation with BSH ([1]; 500 μM cerulenin, 500 μM BSH, −BstA): 170 nmol/min/mg
- adduct formation rate with BSH, +BstA (S. aureus BstA [2]; 500 μM cerulenin, 500 μM BSH, 220 nM BstA): 300 nmol/min/mg
- BstA catalyzed reaction rate (S. aureus BstA [2]; cerulenin with BSH, net enzymatic rate): 130 nmol/min/mg
- BstA dependence of reaction with BSH (S. aureus BstA [2]): weak substrate

SMILES: CCCCCC(O)/C=C/C=O (centres unmarked) [4-hydroxynonenal]
- BstA dependence of reaction with BSH (S. aureus BstA [2]): BstA-independent

SMILES: N[C@@H](CS)C(=O)O [Cysteine, cysteine]
- Specific Activity + BstA (S. aureus BstA [3]; [7]): 8.3 ± 0.5 nmol/min/mg
- Specific Activity − BstA (S. aureus BstA [3]; [8]): 6.7 ± 0.3 nmol/min/mg

SMILES: O=C(Nc1nnc(-c2ccc(F)cc2)o1)c1ccc(Br)s1 [compound 3, 5-bromo-N-[5-(4-fluorophenyl)-1,3,4-oxadiazol-2-yl]thiophene-2-carboxamide]
- Ki (BstA [4]): ~3 µM
- inhibition of BstA in concentration dependent inhibitor studies (BstA [4]; 5 μM inhibitor): effective inhibitor

SMILES: OO [hydrogen peroxide]
- increase of bstA expression (S. aureus MW2): 3 fold
- upregulation of brxB ortholog (S. aureus MW2): 6 fold
- upregulation of glxA ortholog (S. aureus MW2): 2 fold

SMILES: c1cnc2c(c1)ccc1ncccc12 [1,7-phenanthroline]
- reduction of enzymatic rate compared to untreated +BstA reaction (S. aureus BstA [3]): 27%
- reaction rate of +BstA reaction after treatment (S. aureus BstA [3]; 50 μM mBCl): 105 nmol/min/mg

SMILES: CC(C)(COP(=O)(O)OP(=O)(O)OC[C@H]1O[C@@H](n2cnc3c(N)ncnc32)[C@H](O)[C@@H]1OP(=O)(O)O)[C@@H](O)C(=O)NCCC(=O)NCCS [Coenzyme A, coenzyme A]
- Specific Activity + BstA (S. aureus BstA [3]; [7]): 1.4 ± 0.1 nmol/min/mg
- Specific Activity − BstA (S. aureus BstA [3]; [8]): 1.2 ± 0.1 nmol/min/mg
- thiol pKa [5]: 9.6

SMILES: Cc1c(C)n2c(CCl)c(C)c(=O)n2c1=O [mBCl, monochlorobimane]
- Km below the Km of CDNB (BstA [6]; mBCl vs CDNB): over 10 fold
- kcat (BstA [6]): 0.30 ± 0.02 s⁻¹

SMILES: OCl [hypochlorous acid]
- increase of bstA expression (S. aureus MW2): 2 fold
- upregulation of brxB ortholog (S. aureus MW2): 2 fold
- upregulation of glxA ortholog (S. aureus MW2): 3 fold

SMILES: c1cnc2c(c1)ccc1cccnc12 [1,10-phenanthroline]
- reduction of enzymatic rate compared to untreated +BstA reaction (S. aureus BstA [3]): > 99%
- reaction rate of +BstA reaction after treatment (S. aureus BstA [3]; 50 μM mBCl): 12.5 ± 0.7 nmol/min/mg

SMILES: CC(=O)N[C@@H](CS)C(=O)N[C@H]1[C@@H](OC2[C@H](O)[C@H](O)C(O)[C@H](O)[C@H]2O)O[C@H](CO)[C@@H](O)[C@@H]1O (some centres unmarked) [Mycothiol, mycothiol]
- Specific Activity + BstA (S. aureus BstA [3]; [7]): 3.3 ± 0.1 nmol/min/mg
- Specific Activity − BstA (S. aureus BstA [3]; [8]): 3.0 ± 0.1 nmol/min/mg

SMILES: N[C@@H](CCC(=O)N[C@@H](CS)C(=O)NCC(=O)O)C(=O)O [Glutathione, glutathione]
- Specific Activity + BstA (S. aureus BstA [3]; pH 7): 3.9 ± 0.1 nmol/min/mg
- Specific Activity − BstA (S. aureus BstA [3]; pH 7): 4.4 ± 0.4 nmol/min/mg

SMILES: N[C@@H](CS)C(=O)N[C@H]1[C@@H](O[C@@H](CC(=O)O)C(=O)O)O[C@H](CO)[C@@H](O)[C@@H]1O [BSH, bacillithiol]
- Km (S. aureus FosB): 4.2 ± 0.7 mM
- Specific Activity + BstA (S. aureus BstA [3]; [7]): 152 ± 8 nmol/min/mg
- Specific Activity − BstA (S. aureus BstA [3]; [8]): 8.4 ± 0.3 nmol/min/mg
- thiol pKa [5]: 7.46
- Km of BstA for BSH lower than that of S. aureus FosB (BstA [6]; BstA vs FosB): 260 fold
- kcat (BstA [6]): 0.21 ± 0.01 s⁻¹

SMILES: C=C(CC)C(=O)c1ccc(OCC(=O)O)c(Cl)c1Cl [etacrynic acid]
- BstA dependence of reaction with BSH (S. aureus BstA [2]): BstA-independent

SMILES: O=[N+]([O-])c1ccc(Cl)c([N+](=O)[O-])c1 [CDNB, 1-chloro-2,4-dinitrobenzene]
- catalytic efficiency below that of mBCl (BstA [6]; CDNB vs mBCl): 8 fold
- kcat (BstA [6]): 0.22 ± 0.02 s⁻¹

Reference: PMC4802972 (Biochimica et biophysica acta, 2014)
